From ChEMBL document CHEMBL3414559, “Novel C-4 heteroaryl 13-cis-retinamide Mnk/AR degrading agents inhibit cell proliferation and migration and induce apoptosis in human breast and prostate cancer cells and suppress growth of MDA-MB-231 human breast and CWR22Rv1 human prostate tumor xenografts in mice” (J Med Chem, 2015)
Calls of active or inactive are those of the source. The rule behind the calls is not given here.

Key:
LNCaP [1] = assay: Growth inhibition of human LNCAP cells by MTT assay; format: functional
Outline: (§1)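 Cells grown in RPMI 1640 with 10% FBS, plated at 2500 cells/well, treated across a dose range; growth read by MTT. GI50 taken from dose–response curves by nonlinear regression, at least three independent experiments.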

MDA-MB-468 [2] = assay: Growth inhibition of human MDA-MB-468 cells by MTT assay; format: functional; outline: as §1
[3] = Growth inhibition of human CWR22Rv1 cells by MTT assay; format: functional, CWR22R; conditions: 22Rv1; outline: as §1
MCF7 [4] = assay: Growth inhibition of human MCF7 cells by MTT assay; format: functional; outline: as §1
[5] = Growth inhibition of human SKBR3 cells by MTT assay; format: functional; conditions: SK-BR-3; outline: as §1
MDA-MB-231 [6] = assay: Growth inhibition of human MDA-MB-231 cells by MTT assay; format: functional; outline: as §1
[7] = Growth inhibition of human PC3 cells by MTT assay; format: functional; conditions: PC-3; outline: as §1
MDA-MB-231 [8] = assay: Reduction in peIF4E protein expression in human MDA-MB-231 cells at 0.63 uM to 20 uM after 24 hrs by SDS-PAGE and Western blotting method; format: functional, cell-based
Outline: (§2)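 MCF-7, MDA-MB-231 and MDA-MB-468 cells, kept in RPMI 1640 with 10% FBS, were exposed for 24 h to a range of concentrations, with DMSO vehicle controls. Equal protein from lysates was separated by SDS–PAGE and probed for Mnk1, Mnk2, peIF4E, eIF4E and cPARP. GAPDH reprobing served as loading control.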

LNCaP [9] = assay: Induction of apoptosis in human LNCAP cells assessed as increase in c-PARP formation at 0.6 uM to 20 uM after 24 hrs by SDS-PAGE and Western blotting method; format: functional, cell-based
Outline: (§3)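 LNCaP cells (RPMI 1640, 10% FBS) exposed 24 h to 0.6–20 μM, DMSO vehicle control; equal protein on SDS–PAGE, immunoblotted for fAR, Mnk1/2, peIF4E, cyclin D1 and cleaved PARP; β-actin reprobe for loading.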

MDA-MB-468 [10] = assay: Reduction in peIF4E protein expression in human MDA-MB-468 cells at 0.63 uM to 20 uM after 24 hrs by SDS-PAGE and Western blotting method; format: functional, cell-based; outline: as §2
MDA-MB-468 [11] = assay: Reduction in Mnk2 protein expression in human MDA-MB-468 cells at 0.63 uM to 20 uM after 24 hrs by SDS-PAGE and Western blotting method; format: functional, cell-based
Outline: (§4)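 Breast cancer cells in RPMI 1640 with 10% FBS treated 24 h at indicated concentrations, DMSO vehicle control; equal protein loaded on SDS–PAGE and immunoblotted for Mnk1, Mnk2, peIF4E, eIF4E and cleaved PARP; blots reprobed for GAPDH as loading control.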

MCF7 [12] = assay: Induction of apoptosis in human MCF7 cells assessed as increase in c-PARP formation at 0.63 uM to 20 uM after 24 hrs by SDS-PAGE and Western blotting method; format: functional, cell-based; outline: as §4
MDA-MB-468 [13] = assay: Reduction in Mnk1 protein expression in human MDA-MB-468 cells at 0.63 uM to 20 uM after 24 hrs by SDS-PAGE and Western blotting method; format: functional, cell-based; outline: as §4
LNCaP [14] = assay: Induction of apoptosis in human LNCAP cells assessed as reduction in cyclin D1 levels at 0.6 uM to 20 uM after 24 hrs by SDS-PAGE and Western blotting method; format: functional, cell-based; outline: as §3
LNCaP [15] = assay: Reduction in fAR protein expression in human LNCAP cells at 0.6 uM to 20 uM after 24 hrs by SDS-PAGE and Western blotting method; format: functional, cell-based
Outline: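 LNCaP cells were treated for 24 h across 0.6–20 μM, with vehicle (DMSO) controls. Equal protein from lysates was run on SDS–PAGE and immunoblotted for fAR, Mnk1/2, peIF4E, cyclin D1 and cleaved PARP. Blots were reprobed for β-actin as loading control.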

MDA-MB-231 [16] = assay: Induction of apoptosis in human MDA-MB-231 cells assessed as increase in c-PARP formation at 0.63 uM to 20 uM after 24 hrs by SDS-PAGE and Western blotting method; format: functional, cell-based; outline: as §4
MDA-MB-231 [17] = assay: Reduction in Mnk2 protein expression in human MDA-MB-231 cells at 0.63 uM to 20 uM after 24 hrs by SDS-PAGE and Western blotting method; format: functional, cell-based; outline: as §4
MDA-MB-231 [18] = assay: Reduction in Mnk1 protein expression in human MDA-MB-231 cells at 0.63 uM to 20 uM after 24 hrs by SDS-PAGE and Western blotting method; format: functional, cell-based; outline: as §4
PC-3 = assay: Inhibition of cell migration of human PC3 cells at 5 uM after 24 hrs by wound healing assay; format: functional, cell-based
Outline: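 Cells (5 × 10⁵ per well) grown to confluence, monolayer scratched at time zero, then exposed to 5 μM for 24 h; initial and final wounds photographed at 100×.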

MCF7 [19] = assay: Reduction in Mnk1 protein expression in human MCF7 cells at 0.63 uM to 20 uM after 24 hrs by SDS-PAGE and Western blotting method; format: functional, cell-based; outline: as §4
MCF7 [20] = assay: Reduction in Mnk2 protein expression in human MCF7 cells at 0.63 uM to 20 uM after 24 hrs by SDS-PAGE and Western blotting method; format: functional, cell-based; outline: as §4
MDA-MB-468 [21] = assay: Effect on total eIF4E protein expression in human MDA-MB-468 cells at 0.63 uM to 20 uM after 24 hrs by SDS-PAGE and Western blotting method; format: functional, cell-based; outline: as §4
MDA-MB-468 [22] = assay: Induction of apoptosis in human MDA-MB-468 cells assessed as increase in c-PARP formation at 0.63 uM to 20 uM after 24 hrs by SDS-PAGE and Western blotting method; format: functional, cell-based; outline: as §4
[23] = target: T1, Androgen receptor (Homo sapiens) (UniProt P10275); conditions: LNCaP, at 10 µM
T1 sequence (whole entry): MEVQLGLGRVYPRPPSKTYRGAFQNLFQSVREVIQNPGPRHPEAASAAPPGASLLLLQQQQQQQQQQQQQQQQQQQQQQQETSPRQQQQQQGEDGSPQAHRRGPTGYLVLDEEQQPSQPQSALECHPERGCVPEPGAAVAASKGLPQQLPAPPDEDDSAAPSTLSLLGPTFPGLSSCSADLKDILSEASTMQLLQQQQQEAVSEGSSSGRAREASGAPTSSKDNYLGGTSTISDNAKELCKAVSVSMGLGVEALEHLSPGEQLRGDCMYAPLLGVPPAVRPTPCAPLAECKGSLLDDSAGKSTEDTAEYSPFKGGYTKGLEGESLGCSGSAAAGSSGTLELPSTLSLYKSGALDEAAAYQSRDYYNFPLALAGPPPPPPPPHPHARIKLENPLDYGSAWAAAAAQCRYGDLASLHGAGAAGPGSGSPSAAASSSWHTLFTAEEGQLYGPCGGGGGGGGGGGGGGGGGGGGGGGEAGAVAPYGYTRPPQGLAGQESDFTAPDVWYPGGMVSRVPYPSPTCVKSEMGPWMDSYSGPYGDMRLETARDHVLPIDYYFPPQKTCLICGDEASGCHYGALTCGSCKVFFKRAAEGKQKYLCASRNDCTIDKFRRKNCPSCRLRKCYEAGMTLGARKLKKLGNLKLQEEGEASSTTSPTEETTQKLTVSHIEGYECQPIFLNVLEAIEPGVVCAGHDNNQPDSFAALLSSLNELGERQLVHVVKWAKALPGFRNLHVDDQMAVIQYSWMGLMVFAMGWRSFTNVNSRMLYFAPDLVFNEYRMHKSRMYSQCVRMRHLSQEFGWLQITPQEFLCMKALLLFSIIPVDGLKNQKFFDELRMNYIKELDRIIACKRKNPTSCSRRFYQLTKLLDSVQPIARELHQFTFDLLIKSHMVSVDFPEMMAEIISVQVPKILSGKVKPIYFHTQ

MCF7 [24] = assay: Reduction in peIF4E protein expression in human MCF7 cells at 0.63 uM to 20 uM after 24 hrs by SDS-PAGE and Western blotting method; format: functional, cell-based; outline: as §2
MCF7 [25] = assay: Effect on total eIF4E protein expression in human MCF7 cells at 0.63 uM to 20 uM after 24 hrs by SDS-PAGE and Western blotting method; format: functional, cell-based; outline: as §4
LNCaP [26] = assay: Effect on total eIF4E protein expression in human LNCAP cells at 0.6 uM to 20 uM after 24 hrs by SDS-PAGE and Western blotting method; format: functional, cell-based
LNCaP [27] = assay: Reduction in Mnk1 protein expression in human LNCAP cells at 0.6 uM to 20 uM after 24 hrs by SDS-PAGE and Western blotting method; format: functional, cell-based; outline: as §3
LNCaP [28] = assay: Reduction in Mnk2 protein expression in human LNCAP cells at 0.6 uM to 20 uM after 24 hrs by SDS-PAGE and Western blotting method; format: functional, cell-based; outline: as §3
MDA-MB-231 [29] = assay: Effect on total eIF4E protein expression in human MDA-MB-231 cells at 0.63 uM to 20 uM after 24 hrs by SDS-PAGE and Western blotting method; format: functional, cell-based; outline: as §4

## CC1=C(/C=C/C(C)=C/C=C/C(C)=C\C(=O)Nc2ccccc2O)C(C)(C)CCC1n1ccnc1 (stereo unspecified)
LNCaP [1]
  GI50: 3.23 µM
MDA-MB-468 [2]
  GI50: 3.03 µM
[3]
  GI50: 2.23 µM
MCF7 [4]
  GI50: 1.09 µM
[5]
  GI50: 3.89 µM
MDA-MB-231 [6]
  GI50: 4.67 µM
[7]
  GI50: 15.5 µM

## CC1=C(/C=C/C(C)=C/C=C/C(C)=C\C(=O)Nc2ccccc2)C(C)(C)CCC1n1ccnc1 (stereo unspecified)
MDA-MB-231 [8]
  inhibition: Dose-dependent effect
LNCaP [9]
  Activity: Active
MDA-MB-468 [10]
  inhibition: Dose-dependent effect
MDA-MB-468 [11]
  inhibition: Dose-dependent effect
MCF7 [12]
  Activity: Dose-dependent effect
MDA-MB-468 [13]
  inhibition: Dose-dependent effect
LNCaP [1]
  GI50: 2.69 µM
LNCaP [14]
  Activity: Active
LNCaP [15]
  inhibition: Dose-dependent effect
MDA-MB-231 [16]
  Activity: Dose-dependent effect
MDA-MB-468 [2]
  GI50: 2.54 µM
MDA-MB-231 [17]
  inhibition: Dose-dependent effect
MDA-MB-231 [18]
  inhibition: Dose-dependent effect
[3]
  GI50: 1.28 µM
MCF7 [4]
  GI50: 1.9 µM
PC-3
  inhibition: Active
MCF7 [19]
  inhibition: Dose-dependent effect
MCF7 [20]
  inhibition: Dose-dependent effect
MDA-MB-468 [21]
  Activity: inactive
[5]
  GI50: 1.73 µM
MDA-MB-468 [22]
  Activity: Dose-dependent effect
[23]
  inhibition: Active
MCF7 [24]
  inhibition: Dose-dependent effect
MCF7 [25]
  Activity: inactive
MDA-MB-231 [6]
  GI50: 1.74 µM
LNCaP [26]
  Activity: inactive
LNCaP [27]
  inhibition: Dose-dependent effect
[7]
  GI50: 8.91 µM
LNCaP [28]
  inhibition: Dose-dependent effect
MDA-MB-231 [29]
  Activity: inactive

## CC(O)(CS(=O)(=O)c1ccc(F)cc1)C(=O)Nc1ccc(C#N)c(C(F)(F)F)c1 (stereo unspecified) [BICALUTAMIDE]
LNCaP [1]
  GI50: 2.61 µM
[3]
  GI50: 3.81 µM
[7]
  GI50: 9.15 µM

## CC1=C(/C=C/C(C)=C/C=C/C(C)=C\C(=O)Nc2ccccc2)C(C)(C)CC=C1c1cccnc1
MDA-MB-468 [2]
  GI50: 39.8 µM
MCF7 [4]
  GI50: 8.32 µM
[5]
  GI50: 47.4 µM
MDA-MB-231 [6]
  GI50: 25.1 µM

## CC1=C(/C=C/C(C)=C/C=C/C(C)=C\C(=O)NCc2ccccc2)C(C)(C)CCC1n1ccnc1 (stereo unspecified)
LNCaP [1]
  GI50: > 100 µM
MDA-MB-468 [2]
  GI50: 7.24 µM
[3]
  GI50: > 100 µM
MCF7 [4]
  GI50: 9.77 µM
[5]
  GI50: 10.7 µM
MDA-MB-231 [6]
  GI50: 5.88 µM
[7]
  GI50: > 100 µM
